IC50 and MIC data for eight molecules are collected here from ChEMBL document CHEMBL3297687, “Eremophilane-type sesquiterpenoids with diverse skeletons from Ligularia sagitta” (J Nat Prod, 2014).

Values after ≈ are worked out from the molar mass of the structure shown.

One may read the IC50 as the concentration needed to halve the response being measured. The low end stands for greater potency, the high end for weaker potency. As usually defined, the MIC is the least concentration at which growth counts as inhibited.

Assay [1] can be described thus: Cytotoxicity against human […] cells after 48 hrs by SRB method. The assay is classed as functional, cell-based. A general note: The SRB assay estimates cell density from bound dye.
A further assay has as its system HL-60. Briefly: Cytotoxicity against human HL60 cells after 48 hrs by SRB method. The class given is functional, cell-based. To be noted: HL-60, 48 h.
The test system of a further assay is HeLa. The assay can be described thus: Cytotoxicity against human HeLa cells after 48 hrs by SRB method. The class given is functional, cell-based.
For the next assay, the system named is Bacillus cereus. The assay can be described thus: Antibacterial activity against Bacillus cereus grown in sheep blood agar media assessed as concentration required to inhibit bacterial growth due to absence of hemolysis of erythrocytes after 18 hrs by […] broth dilution method. The assay is classed as functional. In outline:
(§1)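 Colonies from overnight culture on 5% sheep blood agar were suspended in Mueller−Hinton broth to 0.5 McFarland (about 1.5 × 10^8 CFU/mL), then diluted 10-fold. Aqueous stocks (1 g/L) were used at once and doubly diluted 250−0.125 μg/mL in Mueller−Hinton broth with 5% defibrinated sheep blood. Final inoculum was 2 × 10^5−7 × 10^5 CFU/mL. Plates were incubated 18 h at 35 °C. MIC was taken as the lowest concentration with no growth, shown by absence of erythrocyte hemolysis. Triplicate; ampicillin control.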
For orientation: In broth dilution the organism is exposed to a series of concentrations in liquid medium.

The test system of assay [2] is Pectobacterium carotovorum. Briefly: Antibacterial activity against Erwinia carotovora grown in sheep blood agar media assessed as concentration required to inhibit bacterial growth due to absence of hemolysis of erythrocytes after 18 hrs by […] broth dilution method. The class given is functional. In outline: as §1
The next assay concerns Escherichia coli. The assay can be described thus: Antibacterial activity against Escherichia coli grown in sheep blood agar media assessed as concentration required to inhibit bacterial growth due to absence of hemolysis of erythrocytes after 18 hrs by […] broth dilution method. The class given is functional. In outline: as §1
In a further assay the test system is Bacillus subtilis. Briefly: Antibacterial activity against Bacillus subtilis grown in sheep blood agar media assessed as concentration required to inhibit bacterial growth due to absence of hemolysis of erythrocytes after 18 hrs by […] broth dilution method. The assay is classed as functional. In outline: as §1
The subject of a further assay is Staphylococcus aureus. The assay can be described thus: Antibacterial activity against Staphylococcus aureus grown in sheep blood agar media assessed as concentration required to inhibit bacterial growth due to absence of hemolysis of erythrocytes after 18 hrs by […] broth dilution method. The class given is functional. In outline: as §1

As for `CO[C@@]12[C@H](COC(N)=O)C3=C(C(=O)C(C)=C(N)C3=O)N1C[C@@H]1N[C@@H]12` [MITOMYCIN], the IC50 (in assay [1]; in the assay on HL-60; with HeLa) was 3 µM in each case.

As for `CC1=C2[C@@H](O)[C@]3(C)[C@@H](C)CC[C@H]4O[C@]43C[C@@]2(O)OC1=O`, the MIC in the assay with Bacillus cereus is 62.5 µg/mL (≈ 223 µM); in assay [2], 125 µg/mL (≈ 446 µM); in the assay on Escherichia coli, 125 µg/mL (≈ 446 µM); in the assay on Bacillus subtilis it was 125 µg/mL (≈ 446 µM); in the assay with Staphylococcus aureus, 125 µg/mL (≈ 446 µM).

Take `CC1(C)S[C@@H]2[C@H](NC(=O)[C@H](N)c3ccccc3)C(=O)N2[C@H]1C(=O)O` [AMPICILLIN]: the MIC in the assay on Bacillus cereus was found to be 25 µg/mL (≈ 71.5 µM); in assay [2], 100 µg/mL (≈ 286 µM); in the assay on Escherichia coli it was 100 µg/mL (≈ 286 µM); with Bacillus subtilis it was 12.5 µg/mL (≈ 35.8 µM); in the assay with Staphylococcus aureus, 25 µg/mL (≈ 71.5 µM).

In the case of `CC(=O)[C@@]12O[C@@H]1[C@@]1(C)C(=CC2=O)[C@H](O)CC[C@@H]1C`, the MIC in the assay with Bacillus cereus was > 250 µg/mL; in assay [2] it was 62.5 µg/mL (≈ 250 µM); in the assay with Escherichia coli, 31.2 µg/mL (≈ 125 µM); with Bacillus subtilis it was > 250 µg/mL; in the assay on Staphylococcus aureus, > 250 µg/mL. For the same molecule, the IC50 (in assay [1]; in the assay with HL-60; with HeLa) was 13 µM in each case.

For the molecule `C/C=C(/CO)C(=O)O[C@@H]1C2=C(C)C(=O)O[C@]2(OC)C[C@@]23O[C@@H]2CC[C@H](C)[C@@]13C`, the MIC in the assay with Bacillus cereus came to 62.5 µg/mL (≈ 159 µM); in assay [2] it was 125 µg/mL (≈ 319 µM); in the assay on Escherichia coli it was 62.5 µg/mL (≈ 159 µM); in the assay with Bacillus subtilis, 125 µg/mL (≈ 319 µM); in the assay on Staphylococcus aureus it was 125 µg/mL (≈ 319 µM). Besides, the IC50 (in assay [1]; in the assay on HL-60; with HeLa) was 13 µM throughout.

With `C/C=C(/CO)C(=O)O[C@@H]1C2=C(C)C(=O)O[C@@]2(O)C[C@@]23O[C@@H]2CC[C@H](C)[C@@]13C`, the MIC in the assay on Bacillus cereus stood at 15.5 µg/mL (≈ 41 µM); in assay [2], 7.25 µg/mL (≈ 19.2 µM); in the assay on Escherichia coli, 7.25 µg/mL (≈ 19.2 µM); with Bacillus subtilis, 7.25 µg/mL (≈ 19.2 µM); with Staphylococcus aureus, 7.25 µg/mL (≈ 19.2 µM).

As to `CC(=O)C1=C[C@@]2(C)C(=CC1=O)[C@H](O)CC[C@@H]2C`, the MIC in the assay on Bacillus cereus is > 250 µg/mL; in assay [2] it was > 250 µg/mL; with Escherichia coli, 31.2 µg/mL (≈ 133 µM); with Bacillus subtilis, > 250 µg/mL; in the assay on Staphylococcus aureus it was > 250 µg/mL.

For the molecule `C=C(CO)C(=O)O[C@@H]1C2=C(C)C(=O)O[C@@]2(O)C[C@@]23O[C@@H]2CC[C@H](C)[C@@]13C`, the MIC with Bacillus cereus was determined as 7.25 µg/mL (≈ 19.9 µM); in assay [2], 7.25 µg/mL (≈ 19.9 µM); with Escherichia coli, 7.25 µg/mL (≈ 19.9 µM); in the assay with Bacillus subtilis, 15.5 µg/mL (≈ 42.5 µM); in the assay with Staphylococcus aureus it was 7.25 µg/mL (≈ 19.9 µM).
